Bioassay records (PubChem)
Sampled rows, rich in hits. Any-hit rate of the full collection: about 3.8%.
HCV NS3 hel inh = inhibitors of HCV NS3 helicase, primary screen, biochemical, Cy5 molecular beacon fluorescence. Hepatitis C virus NS3 helicase. NS3 helicase DNA unwinding. inhibition, % at 10.9 µM. actives 0.56% (n = 290,000);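 active = inhibition above the mean of all tested compounds plus 3 SD, set per campaign, cut at about 35% in these data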
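Measured by: Cy5 fluorescence, 0 and 60 min reads / Assay system: NS3 helicase fragment of HCV / Control set: low DMSO, high thioflavine S at 110 µM / Times: 1 h reaction at 25 °C, ATP-initiated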
Hep lipid drop = inhibitors of hepatocyte lipid droplet formation, primary screen, imaging, high-throughput imaging, BODIPY stain | AML12 mouse hepatocytes, oleate lipid droplets | inhibition, % at 6.5 µM | AID 1656, 2009 | actives 0.4% (n = 240,000);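 active = lipid droplet intensity inhibited by at least 50%, with more than 500 cells counted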
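Assay system: AML12 hepatocytes (mouse) / Also added: 100 µM oleic acid challenge / Times: overnight treatment with compound plus oleate / Detection: high-content imaging of BODIPY-stained droplets and DAPI nuclei / Evaluation: % inhibition of lipid droplet signal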
HSF1 inhib = HSF1 inhibitors in luciferase reporter cells, primary screen, cell-based, NIH3T3, luminescence; NIH3T3-HGL HSE-luciferase, MG132-induced, luminescence 8 h; stronger effect = lower value; activity change, negative = inhibition, % at 7.5 µM (by protocol); actives 0.77% (n = 300,000); AID 2098, 2009;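 active = more than half of replicate wells show activity change below -50%, luminescence cut by over half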;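 also: luciferase reports HSF-1 transcriptional activity via heat shock element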
HSP90 refold inh = HSP90 inhibitors, primary screen, cell lysate, luminescence; inhibition, % at 5.6 µM; Rabbit reticulocyte lysate, luciferase refolding luminescence, 3 h; actives 0.91% (n = 290,000); Heat shock protein HSP 90 (rabbit reticulocyte lysate; luciferase refolding);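 active = inhibition above the screen-wide mean plus 3 SD, computed separately per campaign, cut at about 16% in these data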;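 also: inhibitors lower the luminescence because luciferase stays unfolded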
HSF-1 act = HSF-1 activators, primary screen, NIH3T3-HGL cells, MG132 stress, luminescence, single point | NIH3T3-HGL HSF-1 luciferase reporter, 8 h; 100% = twice DMSO control signal | activation, % at 9 µM | actives 1.7% (n = 300,000) | AID 504408, 2011;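 active = mean replicate activation of at least 50% with a set share of replicates each reaching 50%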
Large screens that a line does not name were inactive.

Cc1cc(CNC(=O)c2cccnc2Cl)c2ccccc2n1	none
Cc1ccc(OCC(=O)Nc2ccccc2C(=O)N2CCCCC2)cc1	HSF1 inhib -53
O=C(CCc1nnc(CCCCc2ccccc2)o1)NCCN1CCCCC1=O	HSF-1 act 57.9
COCCC(=O)N1CCC(Oc2ccc(C(=O)NCCc3cnn(C)c3)cc2)CC1	none
CCOC(=O)C1CCN(Cc2cc(Cl)c3ccccc3c2O)CC1	HSF-1 act 97
CCN(CC(=O)NCc1ccc(Cl)cc1)C(=O)CCC(=O)c1ccc(F)cc1	none (no result: HCV NS3 hel inh, Hep lipid drop, HSP90 refold inh)
CCOC(=O)c1c(C)c(C(=O)NCCc2ccccc2)c(C)n1C	HSF-1 act 77
Fc1ccc(Nc2nc3ccccc3s2)cc1	none
O=C1CC(/C=C/c2ccc(Cl)cc2)=Nc2ccccc2N1	HSF-1 act 70
Cc1ccc(CSC2=Nc3ccccc3C3=NC(=O)CN23)cc1	none
CCCCSc1nc(C)cc(SCC(=O)N/N=C/c2cccc(OC)c2O)n1	HSF-1 act 84 (no result: Hep lipid drop)
COC(=O)c1ccccc1Sc1ncnc2onc(C)c12	HSF-1 act 86
C(=N\Nc1nc2ccccc2[nH]1)/c1cccc2nccnc12	HSF-1 act 64
Cc1ccc(NC(=O)c2cc(-c3ccco3)nc3ccccc23)cc1S(=O)(=O)N1CCOCC1	none
CCOC(=O)CNC(=O)CSc1nnc(C)c(=O)[nH]1	HSF1 inhib -80.6
CCOc1ccc(CCNC(=O)C2CCN(S(=O)(=O)CC)CC2)cc1OCC	none (no result: Hep lipid drop)
Nc1c(C(=O)N/N=C/c2cccnc2)oc2nc(-c3ccco3)cc(-c3ccco3)c12	none
O=[N+]([O-])c1ccccc1N/N=C\c1ccccc1F	HSF-1 act 65.0
ONC(=Nc1ccc(Cl)cc1)c1ccc(Cl)cc1	HSF-1 act 55.1
Cc1cc(C)c2nc(NC(=O)c3ccc([N+](=O)[O-])o3)sc2c1	none
O=C(NCc1ccco1)C1CCN(S(=O)(=O)c2cccc([N+](=O)[O-])c2)CC1	HSF1 inhib -79.8
O=C(CCCCCn1c(=S)[nH]c2cc3c(cc2c1=O)OCO3)N1CCN(C(=O)c2ccco2)CC1	HSF1 inhib -67 (no result: Hep lipid drop)
COc1ccc(-c2ccncc2)cc1OC	none (no result: HCV NS3 hel inh, Hep lipid drop, HSP90 refold inh)
Clc1ccc(SCc2cn3ccsc3n2)cc1	HSF-1 act 111.0 (no result: Hep lipid drop)
O=C1/C(=C/c2ccc([N+](=O)[O-])cc2)C=C(c2ccccc2)N1c1ccc(O)cc1	HSF-1 act 95
Cc1cccc(C)c1NCc1nnc(SCC(=O)Nc2nc(-c3ccccc3)cs2)n1-c1ccccc1	HSF-1 act 60
COC(=O)c1ccc(COC(=O)[C@@H]2CC(O)CN2S(=O)(=O)c2ccccc2[N+](=O)[O-])cc1 (stereo partly drawn)	none (no result: HCV NS3 hel inh, Hep lipid drop, HSP90 refold inh)
CC1(C)CC(=O)C(C=Nc2cccnc2)=C(O)C1	HSF-1 act 133 (no result: Hep lipid drop)
COc1ccc(OCCSc2nc3ccccc3n2CC(=O)O)cc1	none
C[C@H](NC(=O)c1ccc2ccccc2c1)C(=O)N1CCC2(CC1)NCCc1[nH]cnc12	none
CCOC(=O)N1CCN(C(=O)CNC2CCCCCCC2)CC1	none
CCS(=O)(=O)c1ncc(Cl)c(C(=O)Nc2ccccc2OC)n1	HSF-1 act 490
CCC(=O)Nc1cccc(C(=O)/C=C/c2ccc(F)cc2)c1	HSF-1 act 75
Cc1nnc(N/N=C/c2ccccc2F)n1N	none
COc1ccc2nc(-c3cccc(N)c3)[nH]c2c1	none
Fc1ccccc1-c1ccc(/C=N/Nc2nc3ccccc3[nH]2)o1	HSF-1 act 384
O=C(N/N=C/C(Br)=C/c1ccccc1)NC1CCCCC1	HSF-1 act 58
CCc1ccc(N=C2NC(=O)/C(=C/c3cc(Br)c(OCC(=O)O)c(OC)c3)S2)cc1	none
Cn1ccnc1SCc1nc2c(cnn2-c2ccccc2)c(=O)[nH]1	none
Cc1cc(C)cc(OCC(=O)Nc2nc(-c3cccnc3)cs2)c1	HSF1 inhib -58.6
COc1cccc(C(=O)NC23CC4CC(CC(C4)C2)C3)c1	none (no result: Hep lipid drop)
CS(=O)(=O)c1nc(S(=O)(=O)c2ccc(Cl)cc2)c(N2CCN(CCO)CC2)s1	none
COc1ccc(/C=C/C(=O)O)cc1S(=O)(=O)N1CCCCC1	none
CC(NC(=O)/C(C#N)=C/c1ccc([N+](=O)[O-])o1)c1ccccc1 (stereo not drawn)	HSF1 inhib -62
COc1cc(NC(=O)C2=C(N3CCOCC3)/C(=C\c3ccc(Br)cc3)CC2)cc(OC)c1OC	HSF-1 act 97
Cc1ccccc1CN1C(=O)c2ccccc2S1(=O)=O	none
CNC(=S)NNC(=O)COc1ccccc1C	HSF-1 act 57 (no result: Hep lipid drop)
COc1ccc(/C=C/C(=O)NCC(=O)N/N=C(/C)c2ccco2)cc1	none
CC1CC(C)CN(c2ncnc3c2cnn3Cc2ccc(Cl)cc2)C1 (stereo not drawn)	none
COc1ccc(CNC(=O)CN(Cc2ccccc2)C(=O)CCC(=O)Nc2nccs2)cc1	HSF-1 act 70
Cc1cc(C)c(S(=O)(=O)N2CCOC2CNC(=O)C(=O)NCCCn2ccnc2)c(C)c1 (stereo not drawn)	none
COC(=O)COc1cccc(NC(=O)c2ccc(C)cc2)c1	none (no result: Hep lipid drop)
CCNC(=S)N1CCc2cc(OC)c(OC)cc2C1COc1ccc(OC)cc1 (stereo not drawn)	none
O=S(=O)(Nc1ccccc1O)c1cccc2cccnc12	HSF-1 act 78
COc1ccc(S(=O)(=O)N2CCOC23CCN(S(=O)(=O)c2cc(F)ccc2F)CC3)cc1	none (no result: HCV NS3 hel inh, Hep lipid drop, HSP90 refold inh)
Cc1c(Cl)cccc1N=C1SCCN1C(=O)CN1C(=O)NC2(CCCC2)C1=O	none (no result: HCV NS3 hel inh, Hep lipid drop, HSP90 refold inh)
COc1cc(/C=N\Nc2nc3ccccc3[nH]2)cc(OC)c1OC	HSF-1 act 437 (no result: Hep lipid drop)
CN(C)C1=NC[C@H](Cc2ccccc2)N1CC1CCC(C(C)(C)C)CC1 (stereo partly drawn)	none
O=C(CSc1nc2c(c(=O)[nH]1)CCC2)Nc1ccccc1Cl	none
Cc1cccc(Nc2ncccc2C(=O)O)c1C	HSF1 inhib -58 (no result: Hep lipid drop)
CCOc1ccc(/C=N/NC(=O)c2ccc(Cn3cc([N+](=O)[O-])cn3)o2)cc1	HSF1 inhib -55
CCOC(=O)C1=C(N)N2C(=O)C(C)SC2=C(C(=O)OCC)C1c1ccccc1 (stereo not drawn)	none
O=c1[nH]c(SCc2cccc(F)c2)nc2c1CCCC2	HSF-1 act 63
CC1CC(C)(C)N(C(=O)NC2CCCCC2)c2ccccc21 (stereo not drawn)	HSF-1 act 57
Cc1ccc(NCC(=O)N/N=C\C(Br)=C\c2ccccc2)cc1	HSF-1 act 145
CCCCCOC(=O)C1=C(C)NC(=O)NC1c1ccc([N+](=O)[O-])cc1 (stereo not drawn)	HSF-1 act 63
